The record followed here is ChEMBL document CHEMBL1144171, “Novel hypoglycemic dihydropyridones serendipitously discovered from O- versus C-alkylation in the synthesis of VMAT2 antagonists” (Bioorg Med Chem Lett, 2008).

Active and inactive are the calls of the source. No cut-off for these calls is given here.

In data set [1] the test system is Rattus norvegicus. Kind of data set: Hypoglycemic activity in fasted Lewis rat at 2 mg/kg, iv administered 30 mins prior to glucose stimulation measured after 120 mins by glucose tolerance test. In kind it is functional, organism-based. On the set-up: dose 2 mg/kg. The procedure, abridged: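 Lewis rats fasted 6 h received drug iv at −30 min (2mg/kg), then glucose 2g/kg ip at 0 min; blood glucose followed 120 min. AUC IPGTT by trapezoidal rule, SEM (n=5); drug versus vehicle compared by Student's t test.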

The subject of data set [2] is Rattus norvegicus. Kind of data set: Toxicity in Lewis rat assessed as tonic seizure at 2 mg/kg. Conditions: in vivo. The data set is classed as organism-based. Also on record: dose 2 mg/kg.
Data set [3] addresses Dipeptidyl peptidase 4 (Homo sapiens) (UniProt P27487). Put plainly: Inhibition of DPP4 upto 10 uM.

Sequence of Dipeptidyl peptidase 4 (Homo sapiens) (P27487 whole entry, looked up): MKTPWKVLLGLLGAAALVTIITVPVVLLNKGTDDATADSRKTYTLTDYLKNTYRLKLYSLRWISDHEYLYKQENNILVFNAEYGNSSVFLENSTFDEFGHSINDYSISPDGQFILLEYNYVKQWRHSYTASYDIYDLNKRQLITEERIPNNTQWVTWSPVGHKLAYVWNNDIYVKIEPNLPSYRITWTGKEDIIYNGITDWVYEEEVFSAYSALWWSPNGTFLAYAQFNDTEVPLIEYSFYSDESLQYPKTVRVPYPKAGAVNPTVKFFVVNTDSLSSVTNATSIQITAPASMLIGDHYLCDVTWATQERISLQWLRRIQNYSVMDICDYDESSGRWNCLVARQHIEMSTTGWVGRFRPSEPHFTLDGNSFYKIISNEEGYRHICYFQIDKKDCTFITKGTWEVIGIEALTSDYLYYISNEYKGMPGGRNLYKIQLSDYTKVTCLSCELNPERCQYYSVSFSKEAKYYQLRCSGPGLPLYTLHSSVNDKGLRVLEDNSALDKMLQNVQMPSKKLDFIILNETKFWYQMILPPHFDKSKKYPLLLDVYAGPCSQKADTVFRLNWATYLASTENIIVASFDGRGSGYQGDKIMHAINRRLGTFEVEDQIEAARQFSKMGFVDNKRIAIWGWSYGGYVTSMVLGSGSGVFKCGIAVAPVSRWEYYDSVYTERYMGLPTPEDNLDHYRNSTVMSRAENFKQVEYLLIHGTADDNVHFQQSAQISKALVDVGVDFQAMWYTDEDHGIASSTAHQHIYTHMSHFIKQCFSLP

Regarding `COC1=CC(=O)OC(c2ccc(OC)c(OC)c2)C1` (stereo not drawn), the outcome with Rattus norvegicus [1] was inactive.

As to `COC1=CC(=O)N2CCc3cc(OC)c(OC)cc3C2C1` (stereo not drawn), the result with Rattus norvegicus [1] was Active. Regarding `COc1ccc(C2CC(=O)CC(=O)N2)cc1OC` (stereo not drawn), the result in the data set with Rattus norvegicus [1] was inactive. On to `COc1ccc(C2CC(OCC(C)C)=CC(=O)O2)cc1OC` (stereo not drawn), for which, in the data set on Rattus norvegicus [1], the outcome was inactive. With `COc1cc2c(cc1OC)C1CC(=O)C(CC(C)C)CN1CC2` (stereo not drawn) [TETRABENAZINE], the Activity result in the data set with Rattus norvegicus [2] is given as “Toxic”. For `COc1ccc(C2CC(O)C(CC(C)C)CN2)cc1OC` (stereo not drawn), the result in the data set with Rattus norvegicus [1] was Active.

As for `COc1cc2c(cc1OC)[C@@H]1C[C@H](O)[C@@H](CC(C)C)CN1CC2`, the Activity entry in the data set on Rattus norvegicus [2] was “Toxic”. In the data set with Rattus norvegicus [1], the outcome was Active. As for `COc1ccc(C2CC(OCC(C)C)=CC(=O)N2)cc1OC` (stereo not drawn), in the data set on Rattus norvegicus [2], the Activity entry is recorded as “Non-toxic”. Further, the result in the data set on Rattus norvegicus [1] was Active. Further, in data set [3], the result was inactive. In the case of `COc1cc2c(cc1OC)C1CC(OCC(C)C)=CC(=O)N1CC2` (stereo not drawn), the outcome with Rattus norvegicus [1] was Active. Turning to `COc1ccc(-c2cc(OCC(C)C)cc(=O)[nH]2)cc1OC`, in the data set on Rattus norvegicus [1], the outcome was inactive.
